A word on the Kp: it is tissue or fluid exposure divided by exposure in the circulation.

SMILES strings stand for the structures. The source made the active and inactive calls. The rule behind the calls is not given here.

Data set [1] in a line: in vivo. The conditions noted are these: C57BL/6, mouse, brain/serum, ip, 9.14 umol/kg.
For data set [2] the following is noted: mouse, in vivo, ip.
The nature of data set [3]: AUC (0.5 to 6 hrs) in C57BL/6 mouse serum at 9.14 umol/kg, ip by LC-MS/MS analysis. It counts as ADME, organism-based. On the set-up: time upper 6 hr, dose 9.14 umol/kg, time lower 0.5 hr, route intraperitoneal. The conditions noted are these: in vivo. An outline of the steps: (§1)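 Male wild-type C57BL/6 mice (8−10 weeks, n=3 per time point) received parent drug or equimolar prodrug at […] i.p. in DMSO. Brain and serum were collected at 0.5, 2 and 6 h. Parent acid was quantified by LC-MS/MS against vehicle-tissue standard curves with d₆-sobetirome internal standard. AUC0.5–6 h was computed from the time course; mean ± SEM.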

A short description of data set [4]: AUC (0.5 to 6 hrs) in C57BL/6 mouse serum assessed as tesaglitazar level at 9.14 umol/kg, ip by LC-MS/MS analysis. It counts as ADME, organism-based. The conditions noted are these: in vivo. The arrangement: time lower 0.5 hr, dose 9.14 umol/kg, time upper 6 hr, route intraperitoneal. An outline of the steps:
as §1

Data set [5] in a line: Renal toxicity in C57BL/6 mouse assessed effect on Fasn gene expression in kidney at 9.14 umol/kg, ip administered once daily for 7 days by Trizol reagent based RT-qPCR analysis. The conditions noted are these: in vivo, 168 h. In kind it is organism-based. The gist of the method:
(§2)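 Male C57BL/6 mice (n=5) were dosed once daily for 7 days i.p. with parent drug at […], equimolar prodrug, or vehicle. The vehicle was 1:1:8 Kolliphor:NMP:water. Target gene expression was compared between groups per tissue by 2-tailed unpaired t test.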
In general terms: Quantitative PCR measures a nucleic acid by following its amplification.

Data set [6] is described as follows: Prodrug conversion in C57BL/6 mouse brain assessed as tesaglitazar level at 9.14 umol/kg, ip measured after 1 hr in presence of FAAH inhibitor PF-3845 by LC-MS/MS analysis. In kind it is ADME, organism-based. The conditions noted are these: in vivo. An outline of the steps: (§3)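 Male C57BL/6 mice (n=3) received PF-3845 at 1 mg/kg i.p., then prodrug at […] i.p. 1 h later; comparators received prodrug alone. Vehicle was DMSO. Whole brain was taken 1 h after prodrug and homogenized in water with d₆-sobetirome internal standard. It was extracted with EtOAc/MeCN and parent acid was measured by LC-MS/MS; mean ± SEM, 2-tailed unpaired t test.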

Data set [7] is described as follows: Brain to serum concentration ratio, Kp of the compound in C57BL/6 mouse assessed as tesaglitazar level at 9.14 umol/kg, ip by LC-MS/MS analysis. In kind it is ADME, organism-based. The gist of the method:
(§4)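 Brain-to-serum ratio Kp was calculated from brain and serum parent-drug AUC0.5–6 h (ng/g*h). These AUCs came from male C57BL/6 mice (n=3 per time point) given parent drug or equimolar prodrug at […] i.p. in DMSO, sampled at 0.5, 2 and 6 h. Parent acid was quantified by LC-MS/MS with d₆-sobetirome internal standard.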

Data set [8] is described as follows: AUC (0.5 to 6 hrs) in C57BL/6 mouse brain assessed as tesaglitazar level at 9.14 umol/kg, ip by LC-MS/MS analysis. To be noted: in vivo. On the set-up: time upper 6 hr, dose 9.14 umol/kg, time lower 0.5 hr, route intraperitoneal. It counts as ADME, organism-based. The gist of the method:
as §1

Data set [9] relates to Mus musculus. Put plainly: In vivo agonist activity at PPAR in C57BL/6 mouse assessed upregulation of Pgc1-alpha gene expression at 9.14 umol/kg, ip administered once daily for 7 days by Trizol reagent based RT-qPCR analysis. It counts as functional, organism-based. The gist of the method:
as §2

The nature of data set [10]: Hepatotoxicity in C57BL/6 mouse assessed effect on Rarres2 gene expression at 9.14 umol/kg, ip administered once daily for 7 days by Trizol reagent based RT-qPCR analysis. The conditions noted are these: in vivo, 168 h.
For data set [11], the system named is Mus musculus. Put plainly: In vivo agonist activity at RAR in C57BL/6 mouse assessed upregulation of Adam10 gene expression in brain at 9.14 umol/kg, ip administered once daily for 7 days by Trizol reagent based RT-qPCR analysis. In kind it is functional, organism-based. An outline of the steps:
as §2

Data set [12] can be described thus: Prodrug conversion in C57BL/6 mouse brain assessed as GW3965 level at 9.14 umol/kg, ip measured after 1 hr in presence of FAAH inhibitor PF-3845 by LC-MS/MS analysis. It counts as ADME, organism-based. The conditions noted are these: in vivo. The gist of the method:
as §3

The nature of data set [13]: AUC (0.5 to 6 hrs) in C57BL/6 mouse brain assessed as GW3965 level at 9.14 umol/kg, ip by LC-MS/MS analysis. It counts as ADME, organism-based. On the set-up: dose 9.14 umol/kg, time 0.5-6 hr, route intraperitoneal. The conditions noted are these: in vivo, BLD = below limit of detection. An outline of the steps:
as §1

Data set [14] can be described thus: AUC (0.5 to 6 hrs) in C57BL/6 mouse serum assessed as GW3965 level at 9.14 umol/kg, ip by LC-MS/MS analysis. To be noted: in vivo. On the set-up: time 0.5-6 hr, dose 9.14 umol/kg, route intraperitoneal. In kind it is ADME, organism-based. An outline of the steps: as §1
Data set [15] is described as follows: AUC (0.5 to 6 hrs) in C57BL/6 mouse brain assessed as GW501516 level at 9.14 umol/kg, ip by LC-MS/MS analysis. On the set-up: time 0.5-6 hr, dose 9.14 umol/kg, route intraperitoneal. The conditions noted are these: in vivo. It counts as ADME, organism-based. An outline of the steps:
as §1

The nature of data set [16]: Brain to serum concentration ratio, Kp of the compound in C57BL/6 mouse assessed as GW501516 level at 9.14 umol/kg, ip by LC-MS/MS analysis. It counts as ADME, organism-based. The gist of the method: as §4
The nature of data set [17]: AUC (0.5 to 6 hrs) in C57BL/6 mouse serum assessed as GW501516 level at 9.14 umol/kg, ip by LC-MS/MS analysis. To be noted: in vivo. In kind it is ADME, organism-based. The arrangement: dose 9.14 umol/kg, time upper 6 hr, time lower 0.5 hr, route intraperitoneal. The gist of the method: as §1
A short description of data set [18]: Prodrug conversion in C57BL/6 mouse brain assessed as GW501516 level at 9.14 umol/kg, ip measured after 1 hr in presence of FAAH inhibitor PF-3845 by LC-MS/MS analysis. It counts as ADME, organism-based. The conditions noted are these: in vivo. The gist of the method: as §3
Data set [19] in a line: AUC (0.5 to 6 hrs) in C57BL/6 mouse brain assessed as GW7604 level at 9.14 umol/kg, ip by LC-MS/MS analysis. On the set-up: time 0.5-6 hr, dose 9.14 umol/kg, route intraperitoneal. The conditions noted are these: in vivo. It counts as ADME, organism-based. The gist of the method:
as §1

The nature of data set [20]: Prodrug conversion in C57BL/6 mouse brain assessed as GW7604 level at 9.14 umol/kg, ip measured after 1 hr in presence of FAAH inhibitor PF-3845 by LC-MS/MS analysis. In kind it is ADME, organism-based. To be noted: in vivo. An outline of the steps: as §3
Data set [21] can be described thus: AUC (0.5 to 6 hrs) in C57BL/6 mouse serum assessed as GW7604 level at 9.14 umol/kg, ip by LC-MS/MS analysis. It counts as ADME, organism-based. The arrangement: time lower 0.5 hr, dose 9.14 umol/kg, time upper 6 hr, route intraperitoneal. The conditions noted are these: in vivo. An outline of the steps:
as §1

The nature of data set [22]: Brain to serum concentration ratio, Kp of the compound in C57BL/6 mouse assessed as GW7604 level at 9.14 umol/kg, ip by LC-MS/MS analysis. In kind it is ADME, organism-based. An outline of the steps:
as §4

In turn, `Cc1cc(OCC(=O)O)cc(C)c1Cc1cc(C#Cc2ccc([N+](=O)[O-])cc2)c(O)c(C(C)C)c1` displayed a Kp in [1] of 0.016. The AUC was determined as 11.9 ng·h/g in [2] and 756.9 ng·h/g in data set [3].

In the case of `CCO[C@@H](Cc1ccc(OCCc2ccc(OS(C)(=O)=O)cc2)cc1)C(=O)NC`, the AUC in data set [4] was 374.1 ng·h/g; in data set [8] it was 21.9 ng·h/g. For the same compound, the Activity result in [5] is “Non-Toxic”. For the same compound, the Drug metabolism entry in data set [6] is “Metabolite_Notdetected”. The Kp in [7] amounted to 0.06. In addition, the outcome in data set [9] was Active.

For `CC1(C)CCSc2ccc(C#Cc3ccc(C(=O)O)cn3)cc21` [TAZAROTENIC ACID], the Kp in data set [1] is 0.12. For the same compound, in data set [10], the Activity result is “Toxic”. Also, in [11], the result was inactive. In addition, the AUC worked out at 38.5 ng·h/g in data set [2] and 314.5 ng·h/g in [3].

`O=C(O)Cc1cc(I)c(Oc2ccc(O)c(I)c2)c(I)c1` [TIRATRICOL]: the AUC in data set [3] stood at 5108 ng·h/g.

With `CNC(=O)Cc1cccc(OCCCN(Cc2cccc(C(F)(F)F)c2Cl)CC(c2ccccc2)c2ccccc2)c1`, in data set [12], the Drug metabolism result is listed as “Metabolite_Notdetected”. Further, the AUC result is “Bld” in data set [13] and 155.4 ng·h/g in data set [14].

On to `Cc1cc(SCc2sc(-c3ccc(C(F)(F)F)cc3)nc2C)ccc1OCC(=O)O` [GW501516], for which the Kp in data set [1] was determined as 0.018. The AUC was determined as 41.8 ng·h/g in data set [2] and 2330 ng·h/g in data set [3].

On to `CNC(=O)COc1ccc(SCc2sc(-c3ccc(C(F)(F)F)cc3)nc2C)cc1C`, for which the AUC stood at 146.3 ng·h/g in [15] and 2705 ng·h/g in data set [17]. Further, in data set [16], the concentration ratio (Kp) worked out at 0.054. In addition, the Drug metabolism result in data set [18] is recorded as “Metabolite_Detected”.

Take `CC/C(=C(\c1ccc(O)cc1)c1ccc(/C=C/C(=O)NC)cc1)c1ccccc1`: the AUC stood at 18.03 ng·h/g in data set [19] and 17.77 ng·h/g in [21]. Besides, the Drug metabolism result in data set [20] is “Metabolite_Notdetected”. Also, the concentration ratio (Kp) in data set [22] amounted to 1.01.

The compound `CC(C)(Oc1ccc(CCNC(=O)c2ccc(Cl)cc2)cc1)C(=O)O` [BEZAFIBRATE] registered a Kp in data set [1] of 0.013. Besides, the results for the AUC in data set [2] and in data set [3] were 5.5 ng·h/g and 420.7 ng·h/g, respectively.

(Values after ChEMBL document CHEMBL4622977, “A CNS-Targeting Prodrug Strategy for Nuclear Receptor Modulators” (J Med Chem, 2020).)
